Assay results reported in ChEMBL document CHEMBL4513216, “Probing the Open Global Health Chemical Diversity Library for Multistage-Active Starting Points for Next-Generation Antimalarials” (ACS Infect Dis, 2020).

Experiment: Toxicity liver stage against HepG2, at 10uM
Format: cell-based
Set-up: test concentration 10 uM, cell line HepG2-A16-CD81EGFP
Details: human, HepG2-A16-CD81EGFP cells; read-out: INHIBITION
Method in brief: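 Uninfected HepG2-A16-CD81EGFP cells, 3 × 10^3 per well, 1536-well, plated on prespotted compound at 10 μM final, parasite-free screening media added to match infected plates; puromycin 10 μM positive, DMSO 0.5% negative; run in parallel with 48 h PbLuc assay at 37 °C, 5% CO2; viability by CellTiter-Glo luminescence, normalized to controls.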

Point of comparison: `CC(=O)OC1CN(c2nc3c(C(F)(F)F)cccc3s2)C1`, cytotoxicity at 10 µM -5.17%. Against it:
- COc1ccc(S(=O)(=O)NCC(N)c2ccccc2)c(C)c1 (centres undefined) — higher, 0.0381%
- CC(C)C(=O)N1CCCN(C(=O)NC2CCc3ccccc3C2)CC1 (centres undefined) — lower, -7.33%
- CC1CN(C(=O)CN(Cc2ccccc2Cl)C2CCCC2)CCO1 (centres undefined) — lower, -5.65%
- CC(=O)N[C@@H]1Cc2ccccc2[C@H]1Nc1cc(C2CC2)ncn1 — lower, -45.2%
- CS(=O)(=O)c1cccc(S(=O)(=O)NC(=O)CCC2CCCCC2)c1 — higher, 0.848%
- O=C(c1cccc2[nH]ncc12)N1CCCC1c1noc(C2CC2)n1 (centres undefined) — higher, -2.91%
- Cc1ccsc1C(=O)N1CC2CC1(C(=O)NCc1ccco1)C2 — lower, -6.43%
- Cc1cc2[nH]c(=O)c(=O)[nH]c2cc1S(=O)(=O)NC1CCCCC1 — lower, -8.41%
- Cc1cccc(C(Nc2nccc(-c3ccc(C)nc3C)n2)C2CC2)n1 (centres undefined) — higher, 0.74%
- CN(Cc1cccc(F)c1)C(=O)CS(=O)(=O)Cc1c(Cl)cccc1Cl — higher, -2.81%
- COc1c(NS(=O)(=O)c2ccc(F)c(C)c2)c(C)nn1C — lower, -6.33%
- CNC(=O)[C@@]12CCC3(CCN(S(C)(=O)=O)CC3)[C@@H]1CN(C(C)=O)C2 — higher, -2.07%
- CN1CCN(c2cc(CCNC(=O)C3CCC3)nc(C3CC3)n2)CC1 — higher, 0.462%
- CN(Cc1ccco1)C(=O)CN1CCOC(Cn2cccn2)C1 (centres undefined) — lower, -9.91%
- O=C(c1cc2c(s1)CCC2)N1CCC(c2ccncc2)CC1 — higher, 39.7%
- CN1CCc2c1nc1c(c2N)CCC1 — higher, 0.0371%
- CSc1nccn1-c1ccc(C(=O)NCC2CC2)cc1 — higher, -3.67%
- Cc1nc(CC(=O)N2CCCN(c3ccc(C#N)cc3)CC2)cs1 — higher, 2.37%
- Cc1cc(C[C@@H]2CCC[C@H]2NCc2cc(C)c(O)c(C)c2)on1 — higher, 3.37%
- CC(C)c1nnsc1CN1CCc2[nH]nc(-c3ccc(F)c(F)c3)c2C1 — higher, 25.9%
- CCOCCn1nc(C)cc1C(=O)N1CC[C@@](O)(COC)C(C)(C)C1 — higher, -1.66%
- CC(=O)NCCSCCOc1cccc(Br)c1 — higher, 10.1%
- CCC(=O)N1CCCCC1c1nc(N(C)C)ncc1-c1cc(C)no1 (centres undefined) — higher, 5.69%
- O=C(NCCN1CCOCC1)c1ccc(-c2ccc(F)cc2)nc1O — higher, 2.25%
- O=C1N(Cc2ccc(F)c(F)c2)CCCC12CCN(C1CCSCC1)C2 (centres undefined) — lower, -19.1%
- CC(C)C(=O)N1CCc2nc(C(=O)Nc3cccnc3)sc2CC1 — higher, 12.5%
- CCCNC(=O)C(C)N1CCC(C(=O)Nc2cnn(CC)c2)CC1 (centres undefined) — lower, -5.36%
- Cn1ccnc1CN1CCN(Cc2ccncc2)[C@@H]2CS(=O)(=O)C[C@@H]21 — higher, 1.5%
- CCc1ncc2c(n1)CN(CC(=O)NC1CCCCNC1=O)CC2 (centres undefined) — higher, 6.61%
- CCc1ccc(CN2CCC3(CC2)CNC(=O)CO3)o1 — lower, -16.5%
- Cc1nccn1-c1cccc(C2CCCN2S(=O)(=O)N(C)C)n1 (centres undefined) — higher, 3.44%
- CCc1nnc(CN(CC)C(=O)C(C)n2ccnc2C(C)C)o1 (centres undefined) — higher, 6.23%
- Cc1ccc(CN2CCC3(CC2)CC(N2CCN(C)CC2)CO3)s1 (centres undefined) — lower, -94.6%
- Cc1cnccc1N1CCCN(C(=O)CCc2n[nH]c(C)c2C)CC1 — higher, -3.79%
- Cc1cc2c(C)cc(O)cc2c(=O)o1 — higher, 5.73%
- COc1ccccc1CNC(Cn1cncn1)c1ccccc1 (centres undefined) — lower, -6.1%
- CC(=O)N1CCCC(Cc2cnc(-c3c(C)nn(C)c3C)cn2)C1 (centres undefined) — higher, -1.37%
- O=C1NCCc2c1sc1ccc(C(=O)N3CC[C@H](CO)[C@H](O)C3)cc21 — higher, -1.7%
- Cc1[nH]c2ccccc2c1-c1ccnc(N[C@@H](C)CO)n1 — lower, -6.52%
- Cc1ccc(C)c2c(O)cc(CNCC(=O)N3CCCC3)nc12 — lower, -12.4%
- O=C(O)c1cc(-c2ccc3c(c2)OCO3)cc(S(=O)(=O)NC2CC2)c1 — higher, 2.8%
- Cc1cc(C[S+]([O-])CC(=O)NCc2ccccc2)no1 (centres undefined) — higher, -2.13%
- CC(C)n1nc(CN2CCCC2=O)c2c1CN(C(=O)c1ccc[nH]1)C2 — higher, 5.39%
- CC(C)c1noc(C(C)N2CCN(Cc3cccc(C#N)c3)CC2)n1 (centres undefined) — lower, -14.3%
- Cn1cnc(S(=O)(=O)N2CCCC2c2ccnc3nccn23)c1 (centres undefined) — higher, 6.28%
- COc1ccc(NC(=O)C2CC2)cc1OCc1cccnc1 — lower, -50.5%
- CC(=O)N1CCN(C(=O)CNc2ccc3ncsc3c2)CC1 — higher, -2.01%
- CC(C)c1nc(/C=C/c2cnn(-c3ccc(Cl)cc3)c2)ncc1C(=O)O — lower, -6.21%
- CC(O)CN1CCN(C(=O)c2cnc(OC(C)C)c(Cl)c2)CC1 (centres undefined) — lower, -19.5%
- CCc1cc(=O)[nH]c2nnc(SCC(=O)NC)n12 — higher, -4.06%
- CC(C)n1ccc2ccc(C(=O)NC3CN4CCC3CC4)cc21 (centres undefined) — lower, -57.4%
- Cc1noc(CNc2cccc(C(=O)N3CCCC(O)C3)c2)n1 (centres undefined) — higher, -0.961%
- O=C(CN1CCOC1=O)N1CCc2nnc(-c3ccccc3)n2CC1 — lower, -16.2%
- COCC1CN(Cc2ccoc2)Cc2nn(C)cc21 (centres undefined) — lower, -81.7%
- CC(=O)N1CCOC(c2cncc(CCC(N)=O)n2)C1 (centres undefined) — higher, -2.74%
- CSc1ccccc1C(=O)Nc1ccc(OC2CCN(C)CC2)cc1 — higher, 3.39%
- CN(C)c1nc2c(c(N3CCc4c(c(CO)nn4C)C3)n1)CCNC2 — lower, -5.72%
- Cc1nn(C)cc1NC(=O)CN1CCC(Oc2cnccn2)CC1 — higher, -4.19%
- Clc1cccc(C(CNc2ncccn2)N2CCOCC2)c1 (centres undefined) — higher, 4.55%
- N[C@@H](Cc1ccccc1)c1nnc(S(=O)(=O)Cc2cccc(Cl)c2)o1 — higher, 7.87%
- Cc1cnn(CCNCc2csc(-c3ccco3)n2)c1 — lower, -5.28%
- COc1cccc(C(c2c(C)n[nH]c2O)c2c(C)n[nH]c2O)c1OC — higher, 12.4%
- Cn1cc(C(=O)N[C@H]2CN(Cc3nccs3)[C@@H]3CCCO[C@H]23)cn1 — higher, 0.893%
- OCc1cc2ccccc2nc1NCC1CCN(CC(F)(F)F)C1 (centres undefined) — lower, -55.7%
- CN(CCCNC(=O)c1cccc(OCC(N)=O)c1)CC(F)(F)F — lower, -10.4%
- CCn1nc(C)c2nc(C(C)C)nc(N(C)Cc3ccco3)c21 — higher, 15.6%
- CCn1c(C2CCN(C(=O)c3cc(C4CC4)on3)CC2)nn(C)c1=O — lower, -5.82%
- Cc1nn(C)c2ncnc(N3CCCC(OCc4ccccn4)C3)c12 (centres undefined) — higher, 7.96%
- CCN(Cc1ccco1)C(=O)Nc1cc(C(F)(F)F)c[nH]c1=O — higher, -2.6%
- COCCN1CCCC(Cc2ccc(N3CCOCC3)nn2)C1 (centres undefined) — lower, -17.9%
- COCc1cnc2n1CCN(C(=O)c1cn(C)c3ccccc13)C2C (centres undefined) — lower, -108%
- CCc1ccc2nc(C)cc(C(=O)N[C@@H]3C[C@@H](CO)N(C)C3)c2c1 — higher, 2.35%
- O=C(CSC1CCCC1)N1CCN(c2ccc(-n3cncn3)nn2)CC1 — higher, 6.93%
- COc1ccc(OC)c(CN2CCN(Cc3cscn3)CC2)c1 — lower, -7.15%
- O=C([C@H]1CCCO1)N1CCCC2(COCCN(c3ccccc3)C2)C1 (some centres undefined) — higher, 13.9%
- N#Cc1cccc(CN2CC3(CCCCN3c3cncnc3)CC2=O)c1 (centres undefined) — higher, 2.53%
- Cc1ccc(CNc2ccc(C(=O)N3CCNC(=O)C3)cn2)cc1 — higher, 4.64%
- CCn1ncc(Br)c1CN(C)S(=O)(=O)c1ccc(C)cc1 — higher, 14.5%
- CN(Cc1ccco1)C[C@H]1OC[C@@H]2CCN(Cc3nccs3)C[C@@H]21 — lower, -5.9%
- C[C@H]1C[C@H]2CN(C(=O)CCc3ccccc3)CC[C@H]2O1 — lower, -75.6%
- Cc1csc(C(C)(C)NCc2ncc(-c3ccc(F)cc3)o2)n1 — higher, 8.27%
- COCc1noc(-c2cc(Cl)c3c(c2)OCCCO3)n1 — higher, 0.174%
- CCc1nc(NC2CCCN(C(=O)C3CC3)C2)c2cnn(C)c2n1 (centres undefined) — higher, -1.05%
- COc1cc(C)c(S(=O)(=O)NCc2cccnc2N(C)C)c(C)c1 — higher, 12.2%
- O=C(CCNC(=O)c1ccoc1)Nc1cc(F)cc(F)c1 — lower, -7.41%
- CC(C)(C)n1cc(NC(=O)C2CN(Cc3ccccc3)CCO2)cn1 (centres undefined) — higher, 0.935%
- Cc1cccc(N2CCN(C(=O)CC3(O)CCCC3)C(C)C2)n1 (centres undefined) — higher, 15.9%
- COc1ccccc1C(=O)N1CCCC1Cn1cc(C)cn1 (centres undefined) — lower, -6.49%
- Nc1nc(CNc2nccc(CCC(F)(F)F)n2)cs1 — higher, -2.38%
- O=C(c1cccc(F)c1Cl)N(CCO)CC1CC1 — higher, 0.684%
- CCOc1ccc(C2SCC(=O)Nc3c2c(=O)[nH]n3C(C)C)cc1 (centres undefined) — higher, 8.68%
- CN1C[C@H](O)C[C@H]1c1nc(-c2ccc(OC(F)(F)F)cc2)no1 — lower, -12.2%
- CC(C)(C)c1c[nH]c([C@@H]2COCCN2C2CCC2)n1 — higher, 5.99%
- CCc1nc(CCNC(=O)NC2CC2)sc1C — lower, -14.4%
- Cc1nc(C)n(CC(C)C(=O)N2CCC(N3CCC(O)CC3)CC2)n1 (centres undefined) — higher, 1.43%
- CCc1nccn1C1CCCN(C(=O)c2ccnc(N(C)C)c2)C1 (centres undefined) — higher, 0.795%
- O=S(=O)(c1cccnc1)N1C[C@@H]2COC[C@]2(COCC2CC2)C1 — higher, 4.83%
- CC(=O)N1CCCN(C(=O)NCc2ccc(Cl)s2)CC1 — higher, -4.02%
- Cc1cccc(CN(C(=O)CCn2cncn2)C(C)C)c1 — higher, 8.32%
- COCC1CN(C(=O)Cc2ccccn2)Cc2ncnn2C1 (centres undefined) — higher, -2.47%
- CCc1nnc(Nc2cccc(C3CCN(c4cnccn4)CC3)n2)s1 — lower, -26.5%
- CCC(CNC(=O)c1cc(OC)ccc1Br)N1CCc2ccccc2C1 (centres undefined) — lower, -6.78%
- O=C(NCC1CCCO1)c1cc(-c2ccc3c(c2)CCO3)n[nH]1 (centres undefined) — lower, -8.13%
- COc1ccc(C(=O)N2CCCCC2c2nccs2)c(OC)c1 (centres undefined) — lower, -10.7%
- CC1CN(CC(=O)NC(=O)NCc2cccs2)CCN1CC(F)(F)F (centres undefined) — higher, -0.402%
- O=C(NCc1ccc(-n2cncn2)nc1)c1ccc2c(c1)CCO2 — lower, -10.2%
- COC[C@@]12CC[C@@H](N3CCOCC3)C[C@H]1CCN(c1ncccc1F)C2 — higher, -3.47%
- CS(=O)(=O)NC1CCCN(C(=O)c2cccnc2)C1 (centres undefined) — higher, -3.75%
